Source: ChEMBL document CHEMBL3232838, “Synthesis, crystal structure and biological evaluation of some novel 1,2,4-triazolo[3,4-b]-1,3,4-thiadiazoles and 1,2,4-triazolo[3,4-b]-1,3,4-thiadiazines” (Eur J Med Chem, 2014)

What was measured:
[1] = Anticancer activity against Syrian golden hamster BHK21 cells at 0.1 uM after 48 hrs by SRB assay; type: functional; conditions: Mesocricetus auratus, BHK-21, 48 h; read-out: GI
How it was run: (§1)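 RPMI-1640 culture with 10% heat-inactivated FBS, 2 mM glutamine, 1 mM pyruvate and penicillin/streptomycin at 37 °C, 5% CO2. Cells per 96-well well: H157 10⁴, BHK-21 5×10⁴. After 24 h, monolayers were exposed to 100, 10, 1 or 0.1 µM compound for 48 h, with vincristine as standard. Cells were fixed in cold 50% TCA (4 °C, 1 h) and stained with 0.4% SRB in 1% acetic acid (30 min). Dye was dissolved in 10 mM Tris and read at A490 minus A630. Read-out was percent inhibition.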

[2] = Anticancer activity against Syrian golden hamster BHK21 cells at 10 uM after 48 hrs by SRB assay; type: functional; conditions: Mesocricetus auratus, BHK-21, 48 h; read-out: GI; how it was run: as §1
Cholinesterase = Cholinesterase (Homo sapiens, UniProt P06276); assay: Inhibition of human BChE using butyrylthiocholine iodide as substrate preincubated for 10 mins before substrate addition after 15 mins by Ellman's method
Cholinesterase, sequence (P06276 whole entry): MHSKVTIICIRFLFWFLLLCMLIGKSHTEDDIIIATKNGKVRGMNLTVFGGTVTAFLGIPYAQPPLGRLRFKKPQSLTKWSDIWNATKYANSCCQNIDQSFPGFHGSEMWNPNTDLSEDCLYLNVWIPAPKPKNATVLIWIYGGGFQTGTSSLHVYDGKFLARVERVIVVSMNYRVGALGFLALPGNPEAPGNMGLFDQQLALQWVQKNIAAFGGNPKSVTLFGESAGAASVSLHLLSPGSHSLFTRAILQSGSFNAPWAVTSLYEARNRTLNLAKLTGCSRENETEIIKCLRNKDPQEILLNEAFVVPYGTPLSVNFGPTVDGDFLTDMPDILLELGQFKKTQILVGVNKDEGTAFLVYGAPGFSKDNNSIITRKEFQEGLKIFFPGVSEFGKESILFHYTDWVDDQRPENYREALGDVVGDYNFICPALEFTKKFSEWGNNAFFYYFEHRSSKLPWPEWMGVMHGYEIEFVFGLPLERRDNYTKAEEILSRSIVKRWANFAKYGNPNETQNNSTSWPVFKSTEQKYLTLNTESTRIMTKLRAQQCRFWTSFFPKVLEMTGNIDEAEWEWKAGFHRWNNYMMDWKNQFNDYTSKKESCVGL
How it was run: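 Ellman assay in 50 mM Tris-HCl, 0.1 M NaCl, 0.02 M MgCl2, pH 8.0, with DMSO at 1% final. hBChE (3.4 U/mg) is preincubated with compound for 10 min at 25 °C. Blanks lack enzyme or substrate. IC50 from linear regression.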

[3] = molecular target: Intestinal-type alkaline phosphatase (Bos taurus, UniProt P19111); assay: Inhibition of calf intestinal alkaline phosphatase using p-nitrophenyl phosphate as substrate preincubated for 10 mins before substrate addition after 30 mins
Intestinal-type alkaline phosphatase, sequence (P19111 whole entry): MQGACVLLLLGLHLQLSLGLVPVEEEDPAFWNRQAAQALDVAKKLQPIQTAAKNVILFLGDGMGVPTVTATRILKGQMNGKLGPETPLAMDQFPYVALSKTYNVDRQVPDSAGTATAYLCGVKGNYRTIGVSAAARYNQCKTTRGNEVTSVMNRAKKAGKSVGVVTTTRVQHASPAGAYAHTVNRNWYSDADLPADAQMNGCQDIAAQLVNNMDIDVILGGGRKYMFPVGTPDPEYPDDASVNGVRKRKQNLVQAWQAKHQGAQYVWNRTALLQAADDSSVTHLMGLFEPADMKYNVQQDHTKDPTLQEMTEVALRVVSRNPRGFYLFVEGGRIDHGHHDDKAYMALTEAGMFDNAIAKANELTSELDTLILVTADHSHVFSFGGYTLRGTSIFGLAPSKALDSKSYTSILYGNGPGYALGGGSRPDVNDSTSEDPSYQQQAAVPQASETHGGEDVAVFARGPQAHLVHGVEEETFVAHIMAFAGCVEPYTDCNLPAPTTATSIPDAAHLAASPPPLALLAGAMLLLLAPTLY

[4] = Anticancer activity against Syrian golden hamster BHK21 cells at 100 uM after 48 hrs by SRB assay; type: functional; conditions: Mesocricetus auratus, BHK-21, 48 h; read-out: GI; how it was run: as §1
NCI-H157 [5] = assay: Anticancer activity against human NCI-H157 cells at 10 uM after 48 hrs by SRB assay; type: functional; conditions: NCI-H157, 48 h, read-out: GI; how it was run: as §1
Leishmania major [6] = assay: Antileishmanial activity against promastigote form of Leishmania major at 100 uM after 72 hrs by MTT assay; type: functional
How it was run: (§2)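 Log-phase promastigotes grown at 25 °C in phenol-red-free D-MEM/F-12 with 10% heat-inactivated FBS, washed in PBS, seeded at 2.5×10⁶/mL (100 µL/well). Compounds in triplicate wells, 72 h at 25 °C; amphotericin B standard. MTT (5 mg/mL stock) 3 h, stopped with 50% isopropanol/10% SDS, OD570 minus 690. Percent inhibition vs control; mean ± SEM of three independent experiments.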

NCI-H157 [7] = assay: Anticancer activity against human NCI-H157 cells at 0.1 uM after 48 hrs by SRB assay; type: functional; conditions: NCI-H157, 48 h, read-out: GI; how it was run: as §1
Leishmania major [8] = assay: Antileishmanial activity against promastigote form of Leishmania major at 10 uM after 72 hrs by MTT assay; type: functional; how it was run: as §2
[9] = Anticancer activity against Syrian golden hamster BHK21 cells at 1 uM after 48 hrs by SRB assay; type: functional; conditions: Mesocricetus auratus, BHK-21, 48 h; read-out: GI; how it was run: as §1
Acetylcholinesterase = Acetylcholinesterase (Electrophorus electricus, UniProt O42275); assay: Inhibition of electric eel acetylcholinesterase using acetylthiocholine iodide as substrate preincubated for 10 mins before substrate addition after 15 mins by Ellman's method
Acetylcholinesterase, sequence (O42275 whole entry): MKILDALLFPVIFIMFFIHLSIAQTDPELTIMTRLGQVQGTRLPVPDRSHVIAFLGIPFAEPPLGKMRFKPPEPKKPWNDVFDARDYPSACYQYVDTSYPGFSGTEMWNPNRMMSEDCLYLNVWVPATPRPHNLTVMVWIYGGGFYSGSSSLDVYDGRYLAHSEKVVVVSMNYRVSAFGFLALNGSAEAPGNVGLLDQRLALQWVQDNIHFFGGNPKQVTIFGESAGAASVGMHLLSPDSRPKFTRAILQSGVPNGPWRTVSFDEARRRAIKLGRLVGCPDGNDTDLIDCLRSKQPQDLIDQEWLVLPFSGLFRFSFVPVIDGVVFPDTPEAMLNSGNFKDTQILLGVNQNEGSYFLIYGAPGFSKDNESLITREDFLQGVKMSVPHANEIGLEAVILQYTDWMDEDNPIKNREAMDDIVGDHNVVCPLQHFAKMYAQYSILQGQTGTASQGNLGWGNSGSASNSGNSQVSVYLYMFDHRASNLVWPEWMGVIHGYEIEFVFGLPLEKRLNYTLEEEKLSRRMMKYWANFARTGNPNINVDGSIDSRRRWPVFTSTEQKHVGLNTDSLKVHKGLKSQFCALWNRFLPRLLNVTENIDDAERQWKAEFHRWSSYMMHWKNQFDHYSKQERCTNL

Leishmania major [10] = assay: Antileishmanial activity against promastigote form of Leishmania major at 0.1 uM after 72 hrs by MTT assay; type: functional; how it was run: as §2
Leishmania major [11] = assay: Antileishmanial activity against promastigote form of Leishmania major at 1 uM after 72 hrs by MTT assay; type: functional; how it was run: as §2
NCI-H157 [12] = assay: Anticancer activity against human NCI-H157 cells at 1 uM after 48 hrs by SRB assay; type: functional; conditions: NCI-H157, 48 h, read-out: GI; how it was run: as §1
NCI-H157 [13] = assay: Anticancer activity against human NCI-H157 cells at 100 uM after 48 hrs by SRB assay; type: functional; conditions: NCI-H157, 48 h, read-out: GI; how it was run: as §1

Row | SMILES | inhibition of growth at 0.1 µM [1] | inhibition of growth at 10 µM [2] | IC50 (Cholinesterase) | IC50 [3] | inhibition of growth at 100 µM [4] | inhibition of growth at 10 µM (NCI-H157 [5]) | inhibition at 100 µM (Leishmania major [6]) | inhibition of growth at 0.1 µM (NCI-H157 [7]) | inhibition at 10 µM (Leishmania major [8]) | inhibition of growth at 1 µM [9] | IC50 (Acetylcholinesterase) | inhibition at 0.1 µM (Leishmania major [10]) | inhibition at 1 µM (Leishmania major [11]) | inhibition of growth at 1 µM (NCI-H157 [12]) | inhibition of growth at 100 µM (NCI-H157 [13]) | inhibition (Cholinesterase) | inhibition of growth at 100 µM (Leishmania major [6]; read-out: GI)
1 | c1ccc2c(C3=Nn4c(nnc4-c4ccncc4)SC3)cccc2c1 | 53.3% | 64.7% | 52.8 µM | 4.45 µM | 69.2% | 63.7% | 55.6% | 55.2% | 52.9% | 60.7% | 13.7 µM | 47.3% | 49% | 59.9% | 68.2% |  | 
2 | c1ccc(-c2ccc(C3=Nn4c(nnc4-c4ccncc4)SC3)cc2)cc1 | 32.7% | 41.8% | 42.6 µM | 3.84 µM | 45.8% | 62.3% | 61.2% | 44.5% | 58.9% | 37.5% | 16.1 µM | 52.3% | 55.9% | 47.8% | 56.9% |  | 
3 | Cc1ccccc1OCc1nn2c(-c3ccncc3)nnc2s1 | 51.2% | 56.5% | 51.3 µM | 3.08 µM | 62.1% | 56.8% | 71.4% | 50.5% | 68.9% | 54.9% | 41.5 µM | 62.1% | 65.5% | 53.2% | 59.2% |  | 
4 | C[C@@H]1[C@H](O)[C@@H](C)/C=C/C=C/C=C/C=C/C=C/C=C/C=C/[C@H](O[C@@H]2O[C@H](C)[C@@H](O)[C@H](N)[C@@H]2O)C[C@@H]2O[C@](O)(C[C@@H](O)C[C@@H](O)[C@H](O)CC[C@@H](O)C[C@@H](O)CC(=O)O[C@H]1C)C[C@H](O)[C@H]2C(=O)O [AMPHOTERICIN B] |  |  |  |  |  |  | 79.8% |  | 76.3% |  |  | 69.9% | 74.8% |  |  |  | 
5 | O=[N+]([O-])c1cccc(C2=Nn3c(nnc3-c3ccncc3)SC2)c1 | 48.2% | 62.5% | 16.6 µM | 3.59 µM | 67.1% | 65.5% | 63.1% | 57.9% | 59.6% | 55.1% | 28 µM | 54.6% | 57.5% | 62.1% | 69.4% |  | 
6 | Fc1cc(Cl)ccc1-c1nn2c(-c3ccncc3)nnc2s1 | 44.4% | 51.6% | 9.57 µM | 0.92 µM | 55.6% | 80.9% | 52.5% | 73.7% | 49.5% | 47.2% | 21.3 µM | 42.5% | 46.2% | 77.8% | 85.5% |  | 
7 | CCOc1ccc(Cc2nn3c(-c4ccncc4)nnc3s2)cc1 | 38.2% | 45.4% | 32.1 µM | 6.17 µM | 48.6% | 67.4% | 66.8% | 60.2% | 63% | 40.9% | 3.48 µM | 56.4% | 60.8% | 63.8% | 70.5% |  | 
8 | COc1ccc(OCc2nn3c(-c4ccncc4)nnc3s2)cc1 | 63.3% | 71.9% | 37.9 µM | 3.72 µM | 74% | 65.6% | 60.5% | 57.2% | 57.2% | 68.8% | 0.77 µM | 49.6% | 52.2% | 61.7% | 68.9% |  | 
9 | Fc1ccc(OCc2nn3c(-c4ccncc4)nnc3s2)cc1 | 43.8% | 48.3% | 54.1 µM | 2.59 µM | 52.7% | 28.5% | 53.8% | 21.3% | 51.4% | 45.4% | 36.8 µM | 46.7% | 49.1% | 25.6% | 32% |  | 
10 | c1coc(-c2nn3c(-c4ccncc4)nnc3s2)c1 | 41% | 48.2% | 61.6 µM | 3.24 µM | 50.9% | 63.8% | 81.2% | 56% | 77.2% | 44.9% | 12.4 µM | 71.5% | 75.8% | 60.9% | 67.9% |  | 
11 | CC[C@]1(O)C[C@H]2CN(CCc3c([nH]c4ccccc34)[C@@](C(=O)OC)(c3cc4c(cc3OC)N(C=O)[C@H]3[C@@](O)(C(=O)OC)[C@H](OC(C)=O)[C@]5(CC)C=CCN6CC[C@]43[C@@H]65)C2)C1 [VINCRISTINE] | 69.8% | 72.6% |  |  | 74.5% | 72.6% |  | 69.8% |  | 70.9% |  |  |  | 70.9% | 74.5% |  | 
12 | CN(C)C(=O)Oc1cccc([N+](C)(C)C)c1 [NEOSTIGMINE] |  |  | 26.1 µM |  |  |  |  |  |  |  | 14.2 µM |  |  |  |  |  | 
13 | Fc1ccc(-c2nn3c(-c4ccncc4)nnc3s2)cc1Cl | 40.9% | 46.3% |  | 2.01 µM | 51.4% | 50.9% | 56.7% | 43.6% | 54.3% | 43.6% | 30.2 µM | 47.7% | 51.6% | 46.6% | 53.7% | 14.4% | 
14 | Oc1ccc(OCc2nn3c(-c4ccncc4)nnc3s2)cc1 | 51.6% | 56.2% | 39.1 µM | 5.61 µM | 60.5% | 60.9% | 48% | 52.6% | 45.3% | 53.7% | 15.6 µM | 37.2% | 41.9% | 56.3% | 63.7% |  | 
15 | Nn1c(S)nnc1-c1ccncc1 | 39.6% | 45.1% | 49.6 µM | 4.43 µM | 48.3% | 47.4% |  | 40.4% | 36.7% | 42.1% | 13.5 µM | 30.9% | 33.6% | 43.4% | 51.5% |  | 39.5%
16 | Fc1cccc(C2=Nn3c(nnc3-c3ccncc3)SC2)c1 | 54.6% | 61.2% |  | 9.83 µM | 64.3% | 75.6% | 52.3% | 69.6% | 49.6% | 56.9% | 18.6 µM | 44.9% | 46.1% | 72.3% | 78.6% | 38.7% | 
